Experimental data published in PubChem BioAssay.
Calls of active or inactive are those of the source. Cut-off read from the data, not from the text of the source, unless noted: active = inhibition above about 30%; inactive = the rest.

How the values were obtained:
[1] = Her2 expression decrease, cell viability multiplex – SKBR3 breast tumor cells, AlphaScreen, ATP viability, primary screen (AID 461;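 active = Her2 level under about 52% in both replicate screens, with viability over 70% of control, limit read from the data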;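 for Her2 level: lower value means less Her2 protein in the cells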;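 for viability: percent of carrier control wells set as 100% viability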); conditions: SKBR3 Her2 protein level, 18-24 h, measured here: SKBR3 viability, ATP luminescence, at 10 µM
[2] = target: Receptor tyrosine-protein kinase erbB-2 (Homo sapiens) (UniProt P04626); experiment: as above; conditions: 18-24 h, at 10 µM, stronger effect = lower value
[3] = reduced viability of SK-BR-3 breast cancer cells – cell-based, 24 h, human, pilot screen (AID 572;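 active = viability at or below 10% of carrier control in both of two separate runs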;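 note: compound exposure lasted between 18 and 24 h rather than exactly 24 h; 100% = carrier-treated control wells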); conditions: SK-BR-3 viability, CellTiter-Glo luminescence, at 10 µM, stronger effect = lower value
[4] = HUVEC growth inhibition – cell-based, human, primary screen (AID 575;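 active = viability at or below 30% in both replicate assays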;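 note: 100% = median of untreated cell wells with 0.1% DMSO on each plate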); conditions: HUVEC proliferation, CellTiter-Glo luminescence, 72 h; at 10 µM; stronger effect = lower value
In short: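 Test system: primary human umbilical vein endothelial cells; medium: endothelial basal medium with 2% FBS plus growth supplements; dosing: 10 µM compound only; times: 72 h treatment at 37 °C; signal: CTG luminescence; read-out: % viability relative to median vehicle-well signal on each plate; control set: vehicle and MePR control wells; plate: 384-well, collagen-coated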

[5] = H69AR cell proliferation blockers – human, duplicate replicates, primary screen (AID 580;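 active = viability at or under a set limit in both replicates, limit being median viability minus 3 SD, cut at about 48% in these data, passing the limit was not always enough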;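 note: 100% = mean luminescence of untreated wells and 0% = no signal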); conditions: H69AR lung tumor cells viability, ATP luminescence, 72 h; at 10 µM; stronger effect = lower value
[6] = MRP1 drug-resistance reversers in H69AR cells – cell-based, doxorubicin co-treatment, pilot screen (AID 601;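 active = viability loss from added drug above about 55%, and viability with drug at most 40%, in both replicates, limit read from the data, passing the limit was not always enough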); conditions: CellTiter-Glo, 72 h, at 10 µM; for differential viability (reversal): stronger effect = higher value
[7] = yeast transport mutant growth inhibition pilot in 384-well plates, post-Golgi transport modulator project (AID 636; in the data active = inhibition above about 31%); conditions: absorbance 615 nm, about 18 h, stronger effect = higher value
[8] = growth suppression of yeast trafficking mutant, preliminary HTS, modulators of trafficking downstream of Golgi apparatus project, 1536-format plate, OD 615 nm (AID 637); conditions: yeast transport mutant growth, absorbance 615 nm, 18 h; stronger effect = higher value
[9] = H69AR cells + 2 uM doxorubicin, measured here: viability with 2 uM doxorubicin, stronger effect = lower value
[10] = H69AR cells, compound alone cytotoxicity

Sequence of Receptor tyrosine-protein kinase erbB-2 (Homo sapiens) (P04626 whole entry, looked up): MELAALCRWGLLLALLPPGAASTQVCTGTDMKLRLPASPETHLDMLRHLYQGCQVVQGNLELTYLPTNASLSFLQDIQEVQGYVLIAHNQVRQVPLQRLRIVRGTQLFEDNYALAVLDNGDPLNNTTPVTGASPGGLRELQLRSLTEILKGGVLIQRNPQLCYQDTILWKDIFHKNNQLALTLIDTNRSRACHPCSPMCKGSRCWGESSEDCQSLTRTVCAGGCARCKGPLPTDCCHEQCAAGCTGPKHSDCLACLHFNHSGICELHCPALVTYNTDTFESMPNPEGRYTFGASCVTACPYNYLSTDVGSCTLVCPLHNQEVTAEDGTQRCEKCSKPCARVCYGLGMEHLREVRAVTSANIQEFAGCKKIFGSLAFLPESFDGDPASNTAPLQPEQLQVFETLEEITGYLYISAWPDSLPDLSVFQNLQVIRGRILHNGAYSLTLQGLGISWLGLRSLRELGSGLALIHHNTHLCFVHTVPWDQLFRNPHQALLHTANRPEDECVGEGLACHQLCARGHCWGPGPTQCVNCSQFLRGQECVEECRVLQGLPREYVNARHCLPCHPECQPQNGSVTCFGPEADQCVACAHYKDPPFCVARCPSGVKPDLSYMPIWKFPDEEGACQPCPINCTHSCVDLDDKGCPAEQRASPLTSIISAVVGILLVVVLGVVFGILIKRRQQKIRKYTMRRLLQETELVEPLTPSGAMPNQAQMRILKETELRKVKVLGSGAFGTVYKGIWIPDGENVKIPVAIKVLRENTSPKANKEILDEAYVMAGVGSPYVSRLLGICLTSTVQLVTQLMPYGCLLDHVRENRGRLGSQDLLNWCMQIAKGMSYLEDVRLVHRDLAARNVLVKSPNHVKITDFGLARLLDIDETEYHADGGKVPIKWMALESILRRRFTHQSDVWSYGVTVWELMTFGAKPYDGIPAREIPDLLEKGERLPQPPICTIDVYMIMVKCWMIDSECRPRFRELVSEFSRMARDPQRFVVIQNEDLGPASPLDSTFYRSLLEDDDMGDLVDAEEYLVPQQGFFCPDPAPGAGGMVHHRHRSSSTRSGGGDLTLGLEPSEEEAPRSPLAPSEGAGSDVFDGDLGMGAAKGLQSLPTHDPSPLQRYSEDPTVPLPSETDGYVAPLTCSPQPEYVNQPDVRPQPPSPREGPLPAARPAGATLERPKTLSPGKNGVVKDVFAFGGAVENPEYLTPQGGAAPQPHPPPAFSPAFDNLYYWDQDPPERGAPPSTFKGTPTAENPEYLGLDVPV

SMILES	viability [1] [%]	Her2 level [2]	viability [3]	viability [4]	viability [5]	differential viability (reversal) ([6]; H69AR cells + 2 uM doxorubicin)	viability [6, 9] [%]	viability [6, 10] [%]	inhibition [7]	inhibition [8]
CCC(C)(C(=O)NC1CCCCC1)N(CC1CCCO1)C(=O)c1ccccn1 (stereo not given)	82	99% (inactive)	82% (inactive)	91.6% (inactive)	89% (inactive)	-1.55% (inactive)	90.6	89	-0.26% (inactive)	-1.15% (inactive)
Cc1cc(-c2ccc(F)cc2)nc2cc(C(N)=O)nn12	94.5	104% (inactive)	94.5% (inactive)	84.6% (inactive)	87.6% (inactive)	-1.99% (inactive)	89.6	87.6	-2.47% (inactive)	17.3% (inactive)
O=S1(=O)CCC(NS(=O)(=O)/C=C/c2ccccc2)C1 (stereo not given)	110	104% (inactive)	110% (inactive)	93.4% (inactive)	99.2% (inactive)	9.1% (inactive)	90.1	99.2	-6.22% (inactive)	-3.11% (inactive)
CC(=O)Nc1ccc(S(=O)(=O)N2CCN(C(C)CCc3ccccc3)CC2)cc1 (stereo not given)	74	98.5% (inactive)	74% (inactive)	97.8% (inactive)	96.6% (inactive)	5.17% (inactive)	91.4	96.6	-4.8% (inactive)	-1.29% (inactive)
CC(=O)c1cn(CC(=O)NCc2ccc3c(c2)OCO3)c2ccccc12	102	93% (inactive)	102% (inactive)	98.4% (inactive)	99% (inactive)	6.8% (inactive)	92.2	99	-9.32% (inactive)	3.65% (inactive)
CCNC(=O)Cn1cnc2c1c(=O)n(C)c(=O)n2C	108	108% (inactive)	108% (inactive)	112% (inactive)	96.2% (inactive)	-1.97% (inactive)	98.2	96.2	-4.74% (inactive)	5.25% (inactive)
Cc1nc2sc(C(c3cccc(F)c3)N3CCCCC3)c(O)n2n1 (stereo not given)	109	80% (inactive)	109% (inactive)	95.1% (inactive)	99.5% (inactive)	10.9% (inactive)	88.6	99.5	-4.79% (inactive)	-4.92% (inactive)
CN(C)S(=O)(=O)c1ccc(C(=O)NCc2cccs2)cc1	82	87% (inactive)	82% (inactive)	101% (inactive)	101% (inactive)	8.48% (inactive)	92.8	101	-4.05% (inactive)	3.81% (inactive)
CC(C(=O)N1CCc2ccccc21)N1CCc2ccccc2C1 (stereo not given)	82	79% (inactive)	82% (inactive)	93.7% (inactive)	91.6% (inactive)	-10.2% (inactive)	102	91.6	-0.53% (inactive)	-3.11% (inactive)
COC(=O)c1cc(NC(=O)C2COc3ccccc3O2)cc(C(=O)OC)c1 (stereo not given)	106	86% (inactive)	106% (inactive)	91.1% (inactive)	84.2% (inactive)	10.2% (inactive)	74	84.2	-5.6% (inactive)	0.32% (inactive)
CCN(C(=O)c1cc(Cl)ccc1OC)C1CCCCC1	86.5	104% (inactive)	86.5% (inactive)	101% (inactive)	83.8% (inactive)	-10.6% (inactive)	94.4	83.8	-2.86% (inactive)	-2.5% (inactive)
COc1ccc(NCc2nnc(SCC(=O)Nc3cc(C)cc(C)c3)o2)cc1	112	90.5% (inactive)	112% (inactive)	70% (inactive)	81.9% (inactive)	-3.66% (inactive)	85.6	81.9	-6.53% (inactive)	-1.64% (inactive)
CC1CCN(S(=O)(=O)c2ccc3[nH]c(=O)cc(C(=O)O)c3c2)CC1	98	114% (inactive)	98% (inactive)	106% (inactive)	105% (inactive)	17.1% (inactive)	88.3	105	-4.16% (inactive)	-4.1% (inactive)
CCn1c(SCC(=O)Nc2nnc(C)s2)nnc1-c1ccncc1	112	76% (inactive)	112% (inactive)	107% (inactive)	95.5% (inactive)	4.15% (inactive)	91.4	95.5	-7.43% (inactive)	6.17% (inactive)
O=C(OCN1C(=O)c2ccccc2C1=O)c1ccc2c(=O)n3c(nc2c1)CCC3	109	85.5% (inactive)	109% (inactive)	112% (inactive)	96.7% (inactive)	-0.565% (inactive)	97.2	96.7	-4.73% (inactive)	14.8% (inactive)
Cc1ccccc1CN1CCNC1=O	114	80% (inactive)	114% (inactive)	88.3% (inactive)	90.8% (inactive)	8.97% (inactive)	81.9	90.8	-3.16% (inactive)	6.61% (inactive)
Cc1occc1-c1nnc(SCC(=O)N2CCc3ccccc32)o1	98.5	82.5% (inactive)	98.5% (inactive)	85.8% (inactive)	3.12% (active)	0.62% (inactive)	2.5	3.12	-3.01% (inactive)	-3.02% (inactive)
c1ccc2c(c1)Cn1c-2nc2ccccc21	114	95% (inactive)	114% (inactive)	120% (inactive)	78.4% (inactive)	-1.54% (inactive)	79.9	78.4	-6.35% (inactive)	1% (inactive)
N#CCCCN1C(=O)C(O)(CC(=O)c2ccc3c(c2)OCCO3)c2ccccc21 (stereo not given)	100	93.5% (inactive)	100% (inactive)	89.5% (inactive)	85.3% (inactive)	6.12% (inactive)	79.2	85.3	-2.89% (inactive)	-9.03% (inactive)
ON1C2CCCCC2N(O)C1c1c(F)c(F)c(F)c(F)c1F (stereo not given)	89.5	79% (inactive)	89.5% (inactive)	85.9% (inactive)	92.8% (inactive)	10.3% (inactive)	82.5	92.8	-5.2% (inactive)	-0.97% (inactive)
Cc1nn(-c2ccccc2)c(Cl)c1C(=O)NCC(=O)O	100	96% (inactive)	100% (inactive)	105% (inactive)	113% (inactive)	1.59% (inactive)	111	113	-6.45% (inactive)	0.17% (inactive)
Cn1c(SCC(=O)N2CCOCC2)nnc1-c1cccc(NC(=O)c2ccccc2F)c1	102	82.5% (inactive)	102% (inactive)	94% (inactive)	91.5% (inactive)	11.4% (inactive)	80.1	91.5	-0.92% (inactive)	3.06% (inactive)
COc1ccc(CN(C(=O)CNC(=O)c2ccco2)C(C(=O)NC2CCCC2)c2ccco2)cc1 (stereo not given)	91	106% (inactive)	91% (inactive)	103% (inactive)	95.4% (inactive)	7.6% (inactive)	87.8	95.4	-0.39% (inactive)	-5.48% (inactive)
Cc1ccc(S(=O)(=O)N2CCC(C(=O)N[C@@H](Cc3ccccc3)C(=O)O)CC2)cc1	104	174% (inactive)	104% (inactive)	108% (inactive)	86.9% (inactive)	9.85% (inactive)	77.1	86.9	-4.27% (inactive)	-6.13% (inactive)
CCOC(=O)C1CCCN(C(=O)c2cc3c(C)nc4ccccc4c3o2)C1 (stereo not given)	86	99% (inactive)	86% (inactive)	71.7% (inactive)	74.7% (inactive)	38.5% (inactive)	36.2	74.7	-1.87% (inactive)	16.7% (inactive)
Cc1cc(NC(=O)COc2cccc(Oc3ccccc3)c2)no1	75.5	90% (inactive)	75.5% (inactive)	50.9% (inactive)	22.4% (active)	-38.2% (inactive)	60.6	22.4	-0.38% (inactive)	3.33% (inactive)
c1cc(-c2nc3ccccc3o2)nc(-c2nc3ccccc3o2)c1	122	94.5% (inactive)	122% (inactive)	90.9% (inactive)	87.6% (inactive)	7.43% (inactive)	80.2	87.6	-4.21% (inactive)	1.83% (inactive)
Cc1ccccc1S(=O)(=O)Cc1ccc(C(=O)NCc2cccnc2)o1	93	83.5% (inactive)	93% (inactive)	97.8% (inactive)	94.2% (inactive)	6.61% (inactive)	87.6	94.2	-1.84% (inactive)	-2.91% (inactive)
